Source: ChEMBL document CHEMBL1150956, “Antitubercular natural products: berberine from the roots of commercial Hydrastis canadensis powder. Isolation of inactive 8-oxotetrahydrothalifendine, canadine, beta-hydrastine, and two new quinic acid esters, hycandinic acid esters-1 and -2” (1998)
Calls of active or inactive are those of the source. The calls are words filed in the database; no cut-off is given here.

Tests used:
Staphylococcus aureus [1] = assay: Antimicrobial activity against Staphylococcus aureus ATCC 13709 at 1000 ug/ml; type: functional, organism-based
[2] = test system: Mycolicibacterium smegmatis; assay: Antimicrobial activity against Mycobacterium smegmatis ATCC 607 at 1000 ug/ml; type: functional, organism-based
Candida albicans [3] = assay: Antimicrobial activity against Candida albicans ATCC 10231 at 1000 ug/ml; type: functional, organism-based
Staphylococcus aureus [4] = assay: Antimicrobial activity against Staphylococcus aureus ATCC 13709; type: functional
Escherichia coli [5] = assay: Antimicrobial activity against Escherichia coli ATCC 9637; type: functional
[6] = test system: Salmonella enterica subsp. enterica serovar Gallinarum; assay: Antimicrobial activity against Salmonella gallinarum ATCC 9184; type: functional
Klebsiella pneumoniae [7] = assay: Antimicrobial activity against Klebsiella pneumoniae ATCC 10031; type: functional
[8] = test system: Mycolicibacterium smegmatis; assay: Antimicrobial activity against Mycobacterium smegmatis ATCC 607; type: functional
Candida albicans [9] = assay: Antimicrobial activity against Candida albicans ATCC 10231; type: functional
Pseudomonas aeruginosa [10] = assay: Antimicrobial activity against Pseudomonas aeruginosa ATCC 27853; type: functional
[11] = test system: Mycobacterium intracellulare; assay: Antimicrobial activity against recombinant Mycobacterium intracellular expressing pMV361 lux after 3 days by luciferase assay; type: functional; details: 72 h
Summary of the method: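 Recombinant M. intracellulare pMV361 lux at about 5e5 cfu/mL final, in Middlebrook 7H9 broth with compound at 0.1–50 µg/mL; no-drug 1% DMSO growth controls. Incubated at 36 °C in ambient air. 100 µL culture plus 100 µL of 1 mM luciferin, read as RLU at day 0 (within 30 min) and after 3 days.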

Klebsiella pneumoniae [12] = assay: Antimicrobial activity against Klebsiella pneumoniae ATCC 10031 at 1000 ug/ml; type: functional, organism-based
Escherichia coli [13] = assay: Antimicrobial activity against Escherichia coli ATCC 9637 at 1000 ug/ml; type: functional, organism-based
[14] = test system: Salmonella enterica subsp. enterica serovar Gallinarum; assay: Antimicrobial activity against Salmonella gallinarum ATCC 9184 at 1000 ug/ml; type: functional, organism-based
Pseudomonas aeruginosa [15] = assay: Antimicrobial activity against Pseudomonas aeruginosa ATCC 27853 at 1000 ug/ml; type: functional, organism-based

| SMILES | Activity (Staphylococcus aureus [1]) | Activity [2] | Activity (Candida albicans [3]) | MIC [11] [µg/mL] | Activity (Klebsiella pneumoniae [12]) | other results |
| --- | --- | --- | --- | --- | --- | --- |
| CCCCOC(=O)[C@@]1(OC(C)=O)CC(OC(C)=O)[C@H](OC(=O)/C=C/c2ccc(OC(C)=O)c(OC)c2)[C@H](OC(C)=O)C1 (some centres not stated) | inactive | inactive | inactive | – | – | – |
| CN[C@@H]1[C@H](O[C@H]2[C@H](O[C@H]3[C@H](O)[C@@H](O)[C@H](N=C(N)N)[C@@H](O)[C@@H]3N=C(N)N)O[C@@H](C)[C@]2(O)C=O)O[C@@H](CO)[C@H](O)[C@H]1O.CN[C@@H]1[C@H](O[C@H]2[C@H](O[C@H]3[C@H](O)[C@@H](O)[C@H](N=C(N)N)[C@@H](O)[C@@H]3N=C(N)N)O[C@@H](C)[C@]2(O)C=O)O[C@@H](CO)[C@H](O)[C@H]1O.O=S(=O)(O)O.O=S(=O)(O)O.O=S(=O)(O)O [STREPTOMYCIN SULFATE] | – | – | – | – | – | MIC (Staphylococcus aureus [4]): 6.25 µg/mL; MIC (Escherichia coli [5]): 6.25 µg/mL; MIC [6]: 50 µg/mL; MIC (Klebsiella pneumoniae [7]): 1.56 µg/mL; MIC [8]: 1.56 µg/mL; MIC (Candida albicans [9]): > 100 µg/mL; MIC (Pseudomonas aeruginosa [10]): 25 µg/mL |
| COc1ccc2c(c1OC)CN1CCc3cc4c(cc3[C@@H]1C2)OCO4 [CANADINE] | inactive | inactive | inactive | > 50 | inactive | – |
| COc1ccc2c(c1OC)C(=O)N1CCc3cc4c(cc3C1C2)OCO4 (configuration not stated) | inactive | inactive | inactive | > 50 | inactive | – |
| COc1c(OC(C)=O)ccc2c1C(=O)N1CCc3cc4c(cc3C1C2)OCO4 (configuration not stated) | inactive | inactive | inactive | > 50 | inactive | – |
| CCCCOC(=O)[C@@]1(OC(C)=O)CC(OC(=O)/C=C/c2ccc(OC(C)=O)c(OC)c2)[C@H](OC(C)=O)[C@H](OC(C)=O)C1 (some centres not stated) | inactive | inactive | inactive | – | – | – |
| COc1c(O)ccc2c1C(=O)N1CCc3cc4c(cc3C1C2)OCO4 (configuration not stated) | inactive | inactive | inactive | > 50 | inactive | – |
| CCCCOC(=O)[C@@]1(O)CC(OC(=O)/C=C/c2ccc(OC(C)=O)c(OC)c2)[C@H](OC(C)=O)[C@H](OC(C)=O)C1 (some centres not stated) | inactive | inactive | inactive | – | – | – |
| COc1ccc2c(c1OC)C(=O)O[C@@H]2C1c2cc3c(cc2CCN1C)OCO3 (some centres not stated) | inactive | inactive | inactive | – | inactive | Activity (Escherichia coli [13]): inactive; Activity [14]: inactive; Activity (Pseudomonas aeruginosa [15]): inactive |
| CCCCOC(=O)[C@@]1(O)CC(O)[C@H](OC(=O)/C=C/c2ccc(O)c(OC)c2)[C@H](O)C1 (some centres not stated) | inactive | inactive | inactive | – | – | – |
| CCCCOC(=O)[C@@]1(O)CC(OC(=O)/C=C/c2ccc(O)c(OC)c2)[C@H](O)[C@H](O)C1 (some centres not stated) | inactive | inactive | inactive | – | – | – |
| COc1ccc2cc3[n+](cc2c1OC)CCc1cc2c(cc1-3)OCO2.[Cl-] [BERBERINE CHLORIDE] | – | – | – | 200 | – | MIC (Staphylococcus aureus [4]): 50 µg/mL; MIC (Klebsiella pneumoniae [7]): 100 µg/mL; MIC [8]: 25 µg/mL; MIC (Candida albicans [9]): 100 µg/mL |
| CCCCOC(=O)[C@@]1(O)CC(OC(C)=O)[C@H](OC(=O)/C=C/c2ccc(OC(C)=O)c(OC)c2)[C@H](OC(C)=O)C1 (some centres not stated) | inactive | inactive | inactive | – | – | – |
